Measurements published in article PMC5845419 (RMD Open, 2018).
Entries after “also recorded” stand apart in the source; their conditions may differ. Read-outs that look alike come from different tables or passages of the source.

Columns and labels:
[1] = format: in vivo, human
Method in brief: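 Adults with gout, open-label, randomised by incomplete block design; 7-day treatment periods, oral dosing ~30 min after standardised breakfast. Serial plasma samples on days 7–35 and timed total-catch urine (1-hour rising to 2- or 10-hour intervals) with scheduled water intake. Plasma by protein precipitation, urine diluted with water; LC-MS/MS. Mixed-effects model (treatment fixed, subject random); geometric means.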

[2] = test system: serum urate (sUA); assay: Serum urate; format: in vivo, human; conditions: 7 days, adults with gout
Method in brief: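 Adults with gout, 7-day periods; second dose of twice-daily regimen given after evening meal ~10 hours after first. Serum sampled at preset intervals on baseline (day −1) and days 7–35; non-ULT subjects started colchicine ~day −7. Emax as maximum per cent sUA change from baseline; mixed-effects model (sequence, treatment fixed; subject random; baseline covariate) giving least-squares means.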

[3] = single oral 10 mg dose, healthy volunteers; cited from earlier work
[4] = Safety and tolerability, phase IIa study in adults with gout; format: in vivo, human; conditions: all dose combinations of verinurad (2.5–20 mg) and allopurinol 300 mg once daily
[5] = allopurinol 600 mg once daily vs 300 mg twice daily
[6] = verinurad 2.5 mg + allopurinol 300 mg once daily
[7] = verinurad 20 mg + allopurinol 300 mg once daily

## Oc1ncnc2[nH]ncc12 [allopurinol, reference compound]
[1]; [5]
  least-squares geometric mean ratio (90% CI), allopurinol Cmax: 204 (162 to 257)
[1]; verinurad at any dose (2.5–20 mg) + allopurinol 300 mg once daily
  change of allopurinol Ae0–24 and CLR0–24 by verinurad: generally unchanged
[2]; allopurinol 300 mg once daily alone
  least-squares mean Emax (maximum per cent decrease in sUA from baseline): 40%
[2]; allopurinol 300 mg twice daily alone
  least-squares mean Emax (maximum per cent decrease in sUA from baseline): 54%
[2]; allopurinol 600 mg once daily alone
  least-squares mean Emax (maximum per cent decrease in sUA from baseline): 54%

## O=c1[nH]c(=O)c2c[nH]nc2[nH]1 [oxypurinol]
[1]; [5]
  least-squares geometric mean ratio (90% CI), oxypurinol Cmax: 122 (103 to 146)

## CC(C)(Sc1ccncc1-c1ccc(C#N)c2ccccc12)C(=O)O [verinurad]
[1]; human, plasma, oral, median Tmax, range across verinurad doses 2.5–20 mg in combination with allopurinol 300 mg once daily
  Tmax: 3 to 3.97 h
[1]; [6]
  Ae0–24 (amount excreted in urine): 17.8 µg
[1]; [7]
  Ae0–24 (amount excreted in urine): 165 µg
[1]; verinurad 2.5–20 mg + allopurinol 300 mg once daily
  effect of verinurad on plasma PK of allopurinol: no effect; also recorded: did not affect
[2]; [6]
  least-squares mean Emax (maximum per cent decrease in sUA from baseline): 47%
[2]; verinurad 5 mg + allopurinol 300 mg once daily
  least-squares mean Emax (maximum per cent decrease in sUA from baseline): 59%
[2]; verinurad 7.5 mg + allopurinol 300 mg once daily
  least-squares mean Emax (maximum per cent decrease in sUA from baseline): 60%
[2]; verinurad 10 mg + allopurinol 300 mg once daily
  least-squares mean Emax (maximum per cent decrease in sUA from baseline): 67%
[2]; verinurad 15 mg + allopurinol 300 mg once daily
  least-squares mean Emax (maximum per cent decrease in sUA from baseline): 68%
[2]; [7]
  least-squares mean Emax (maximum per cent decrease in sUA from baseline): 74%
[3]
  fraction of dose absorbed: ~ 64%
  median time to maximum observed plasma concentration (Tmax): 0.5 h
  terminal half-life: 15 h
[4]
  tolerability: generally well tolerated
[4]; listed as Verinurad
  tolerability: well tolerated
